Values belong to the molecule of their own block, whether it stands above or below them.
Columns and labels:
[1] = molecular target: Phosphodiesterase 4 (Homo sapiens, UniProt P27815+Q08499+Q07343+Q08493); assay: Inhibition of core catalytic domains of human PDE4 using AM-Cyclic-3',5'-AMP after 60 mins by fluorescence polarization assay; assay type: protein assay
[2] = species: Homo sapiens; assay: Selectivity ratio of IC50 for PDE4B2 (unknown origin) to IC50 for PDE4D3 (unknown origin)
[3] = species: Homo sapiens; assay: Selectivity ratio of IC50 for PDE4B1 (unknown origin) to IC50 for PDE4D7 (unknown origin)
[4] = molecular target: 3',5'-cyclic-AMP phosphodiesterase 4D (Homo sapiens, UniProt Q08499); assay: Inhibition of human full-length PDE4D7 using AM-Cyclic-3',5'-AMP after 60 mins by fluorescence polarization assay
[5] = molecular target: 3',5'-cyclic-AMP phosphodiesterase 4B (Homo sapiens, UniProt Q07343); assay: Inhibition of human full-length PDE4B1 using AM-Cyclic-3',5'-AMP after 60 mins by fluorescence polarization assay
[6] = species: Homo sapiens; assay: Selectivity ratio of IC50 for human full-length PDE4B1 to IC50 for human full-length PDE4D7
[7] = species: Homo sapiens; assay: Selectivity ratio of IC50 for PDE4B (unknown origin) to IC50 for PDE4D (unknown origin)
[8] = molecular target: Dual 3',5'-cyclic-AMP and -GMP phosphodiesterase 11A (Homo sapiens) (UniProt Q9HCR9); conditions: 10 uM
[9] = molecular target: cAMP and cAMP-inhibited cGMP 3',5'-cyclic phosphodiesterase 10A (Homo sapiens) (UniProt Q9Y233); assay: Inhibition of human PDE10A2 using AM-Cyclic-3',5'-AMP at 10 uM after 60 mins by fluorescence polarization assay
Procedure, shortened: (§1)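 Recombinant human PDE isoforms in 40 mM MOPS pH 7.5, 0.5 mM EDTA, 15 mM MgCl2, 0.15 mg/mL BSA, 1 mM DTT, 0.05% Proclin 200. […] Final DMSO 1%; 60 min at 25 °C. Binding agent was added, then 1 h more. Fluorescence polarization read at ex 360/em 480 nm. IC50 or single-concentration % inhibition; mean of two experiments.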

[10] = molecular target: cGMP-specific 3',5'-cyclic phosphodiesterase (Homo sapiens) (UniProt O76074); assay: Inhibition of human PDE5A using AM-Cyclic-3',5'-AMP at 10 uM after 60 mins by fluorescence polarization assay; procedure, shortened: as §1
[11] = molecular target: cGMP-inhibited 3',5'-cyclic phosphodiesterase 3B (Homo sapiens) (UniProt Q13370); conditions: 10 uM
[12] = molecular target: cGMP-dependent 3',5'-cyclic phosphodiesterase (Homo sapiens) (UniProt O00408); conditions: 10 uM
[13] = molecular target: High affinity cGMP-specific 3',5'-cyclic phosphodiesterase 9A (Homo sapiens) (UniProt O76083); assay: Inhibition of human PDE9A2 using AM-Cyclic-3',5'-AMP at 10 uM after 60 mins by fluorescence polarization assay; procedure, shortened: as §1
[14] = molecular target: High affinity cAMP-specific and IBMX-insensitive 3',5'-cyclic phosphodiesterase 8A (Homo sapiens) (UniProt O60658); assay: Inhibition of human PDE8A1 using AM-Cyclic-3',5'-AMP at 10 uM after 60 mins by fluorescence polarization assay; procedure, shortened: as §1
[15] = molecular target: High affinity 3',5'-cyclic-AMP phosphodiesterase 7A (Homo sapiens) (UniProt Q13946); conditions: 10 uM
[16] = molecular target: Dual specificity calcium/calmodulin-dependent 3',5'-cyclic nucleotide phosphodiesterase 1A (Homo sapiens) (UniProt P54750); assay: Inhibition of human PDE1A using AM-Cyclic-3',5'-AMP at 10 uM after 60 mins by fluorescence polarization assay; procedure, shortened: as §1
[17] = species: Homo sapiens; assay: Selectivity ratio of IC50 for PDE4B2 (unknown origin) to IC50 for PDE4D4 (unknown origin)

3',5'-cyclic-AMP phosphodiesterase 4D, sequence (Q08499 whole entry): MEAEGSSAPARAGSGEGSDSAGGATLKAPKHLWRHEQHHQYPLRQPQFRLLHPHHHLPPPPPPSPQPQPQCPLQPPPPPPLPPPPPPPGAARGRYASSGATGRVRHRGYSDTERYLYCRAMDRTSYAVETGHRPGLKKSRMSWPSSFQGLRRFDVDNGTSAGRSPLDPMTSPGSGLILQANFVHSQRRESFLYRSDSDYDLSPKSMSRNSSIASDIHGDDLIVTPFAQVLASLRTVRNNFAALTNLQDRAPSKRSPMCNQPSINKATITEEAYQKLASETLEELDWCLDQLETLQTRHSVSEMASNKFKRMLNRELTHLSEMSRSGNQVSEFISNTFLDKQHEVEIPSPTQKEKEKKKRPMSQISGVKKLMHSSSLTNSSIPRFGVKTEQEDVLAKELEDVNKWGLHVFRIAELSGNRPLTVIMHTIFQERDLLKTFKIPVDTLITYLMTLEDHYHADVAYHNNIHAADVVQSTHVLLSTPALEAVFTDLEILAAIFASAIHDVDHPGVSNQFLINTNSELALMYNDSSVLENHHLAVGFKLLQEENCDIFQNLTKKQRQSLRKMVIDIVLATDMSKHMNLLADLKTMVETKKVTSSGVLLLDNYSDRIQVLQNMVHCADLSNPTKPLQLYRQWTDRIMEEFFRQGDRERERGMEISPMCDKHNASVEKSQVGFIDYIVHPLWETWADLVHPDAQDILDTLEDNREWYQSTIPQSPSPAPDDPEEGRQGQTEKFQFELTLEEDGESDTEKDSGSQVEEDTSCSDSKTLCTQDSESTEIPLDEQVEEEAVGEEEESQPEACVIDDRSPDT
3',5'-cyclic-AMP phosphodiesterase 4B, sequence (Q07343 whole entry): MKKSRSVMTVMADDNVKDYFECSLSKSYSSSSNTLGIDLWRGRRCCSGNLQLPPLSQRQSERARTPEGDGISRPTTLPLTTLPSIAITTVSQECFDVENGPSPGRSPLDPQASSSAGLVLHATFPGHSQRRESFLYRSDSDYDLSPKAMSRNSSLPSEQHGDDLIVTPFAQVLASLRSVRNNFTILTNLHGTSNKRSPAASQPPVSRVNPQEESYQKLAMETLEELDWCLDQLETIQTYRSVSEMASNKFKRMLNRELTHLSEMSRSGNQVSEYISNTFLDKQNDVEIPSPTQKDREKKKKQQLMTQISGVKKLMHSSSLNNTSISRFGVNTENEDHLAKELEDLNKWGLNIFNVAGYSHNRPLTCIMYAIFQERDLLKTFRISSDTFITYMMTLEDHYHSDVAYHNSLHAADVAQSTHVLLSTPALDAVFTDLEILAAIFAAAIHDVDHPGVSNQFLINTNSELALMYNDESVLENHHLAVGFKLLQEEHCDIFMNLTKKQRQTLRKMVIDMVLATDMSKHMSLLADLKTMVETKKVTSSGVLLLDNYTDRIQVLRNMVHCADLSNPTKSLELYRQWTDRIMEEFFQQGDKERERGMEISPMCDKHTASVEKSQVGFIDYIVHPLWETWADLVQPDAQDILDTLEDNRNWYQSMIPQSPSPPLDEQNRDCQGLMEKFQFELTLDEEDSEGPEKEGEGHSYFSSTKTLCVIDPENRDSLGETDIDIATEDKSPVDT
High affinity cAMP-specific and IBMX-insensitive 3',5'-cyclic phosphodiesterase 8A (Homo sapiens), sequence (O60658 whole entry): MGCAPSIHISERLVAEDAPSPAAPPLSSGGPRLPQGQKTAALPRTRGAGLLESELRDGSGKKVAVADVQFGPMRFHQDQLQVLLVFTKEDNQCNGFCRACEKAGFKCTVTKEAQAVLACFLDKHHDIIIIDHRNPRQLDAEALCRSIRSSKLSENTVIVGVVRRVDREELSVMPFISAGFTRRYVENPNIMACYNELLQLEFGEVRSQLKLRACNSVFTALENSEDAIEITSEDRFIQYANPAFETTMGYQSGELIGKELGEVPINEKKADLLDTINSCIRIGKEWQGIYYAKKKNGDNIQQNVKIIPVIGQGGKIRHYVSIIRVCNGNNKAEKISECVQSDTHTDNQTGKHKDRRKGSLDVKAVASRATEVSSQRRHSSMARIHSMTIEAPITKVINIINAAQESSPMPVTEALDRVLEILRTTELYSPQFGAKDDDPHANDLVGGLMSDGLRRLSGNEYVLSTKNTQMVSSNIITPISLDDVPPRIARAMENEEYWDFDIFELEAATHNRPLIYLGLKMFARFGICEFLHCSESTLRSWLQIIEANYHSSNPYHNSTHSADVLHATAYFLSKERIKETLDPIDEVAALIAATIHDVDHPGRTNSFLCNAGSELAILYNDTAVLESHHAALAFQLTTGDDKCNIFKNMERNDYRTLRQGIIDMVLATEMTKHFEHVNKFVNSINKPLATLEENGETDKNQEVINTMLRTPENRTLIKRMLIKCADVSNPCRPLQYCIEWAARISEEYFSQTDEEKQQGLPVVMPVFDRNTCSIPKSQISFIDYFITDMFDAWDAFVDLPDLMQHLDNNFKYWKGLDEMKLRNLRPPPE
Dual specificity calcium/calmodulin-dependent 3',5'-cyclic nucleotide phosphodiesterase 1A (Homo sapiens), sequence (P54750 whole entry): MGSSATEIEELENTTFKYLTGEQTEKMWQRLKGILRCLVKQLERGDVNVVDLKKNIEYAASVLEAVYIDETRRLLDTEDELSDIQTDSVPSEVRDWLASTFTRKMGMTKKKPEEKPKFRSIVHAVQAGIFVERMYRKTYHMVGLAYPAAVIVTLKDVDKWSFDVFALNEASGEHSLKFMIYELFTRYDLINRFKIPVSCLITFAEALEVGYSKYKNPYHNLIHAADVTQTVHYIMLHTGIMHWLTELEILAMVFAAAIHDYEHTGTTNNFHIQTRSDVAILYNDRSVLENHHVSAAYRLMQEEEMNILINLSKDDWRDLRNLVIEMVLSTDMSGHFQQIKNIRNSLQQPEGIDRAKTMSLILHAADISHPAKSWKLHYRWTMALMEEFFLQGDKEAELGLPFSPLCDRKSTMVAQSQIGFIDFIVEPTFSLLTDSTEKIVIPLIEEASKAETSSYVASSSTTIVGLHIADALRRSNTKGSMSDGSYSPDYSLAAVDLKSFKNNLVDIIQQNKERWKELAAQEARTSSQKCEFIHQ
Dual 3',5'-cyclic-AMP and -GMP phosphodiesterase 11A (Homo sapiens), sequence (Q9HCR9 whole entry, looked up): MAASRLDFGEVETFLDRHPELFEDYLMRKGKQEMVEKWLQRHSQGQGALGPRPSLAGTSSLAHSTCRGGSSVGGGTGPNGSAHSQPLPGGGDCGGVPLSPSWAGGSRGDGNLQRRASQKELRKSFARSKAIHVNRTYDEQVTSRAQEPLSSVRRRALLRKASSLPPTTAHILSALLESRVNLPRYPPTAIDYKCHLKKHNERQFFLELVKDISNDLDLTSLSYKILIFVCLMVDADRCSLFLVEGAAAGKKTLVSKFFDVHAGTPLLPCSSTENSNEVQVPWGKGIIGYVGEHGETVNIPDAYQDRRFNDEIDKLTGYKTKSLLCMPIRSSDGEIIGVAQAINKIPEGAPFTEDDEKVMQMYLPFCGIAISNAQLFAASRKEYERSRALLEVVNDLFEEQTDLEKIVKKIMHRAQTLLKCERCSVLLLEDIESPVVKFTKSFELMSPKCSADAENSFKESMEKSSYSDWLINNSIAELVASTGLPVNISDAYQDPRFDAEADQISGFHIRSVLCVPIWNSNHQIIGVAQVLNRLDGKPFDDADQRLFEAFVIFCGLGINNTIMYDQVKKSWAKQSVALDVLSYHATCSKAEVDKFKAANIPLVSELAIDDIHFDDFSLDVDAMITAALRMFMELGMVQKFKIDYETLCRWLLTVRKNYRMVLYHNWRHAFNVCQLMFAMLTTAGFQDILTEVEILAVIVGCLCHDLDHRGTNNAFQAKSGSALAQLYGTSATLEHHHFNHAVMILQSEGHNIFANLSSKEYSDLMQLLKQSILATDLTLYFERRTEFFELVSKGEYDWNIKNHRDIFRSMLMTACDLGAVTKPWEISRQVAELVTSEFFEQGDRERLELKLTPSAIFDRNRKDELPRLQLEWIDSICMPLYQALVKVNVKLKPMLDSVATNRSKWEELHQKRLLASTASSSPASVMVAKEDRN
cGMP-dependent 3',5'-cyclic phosphodiesterase (Homo sapiens), sequence (O00408 whole entry): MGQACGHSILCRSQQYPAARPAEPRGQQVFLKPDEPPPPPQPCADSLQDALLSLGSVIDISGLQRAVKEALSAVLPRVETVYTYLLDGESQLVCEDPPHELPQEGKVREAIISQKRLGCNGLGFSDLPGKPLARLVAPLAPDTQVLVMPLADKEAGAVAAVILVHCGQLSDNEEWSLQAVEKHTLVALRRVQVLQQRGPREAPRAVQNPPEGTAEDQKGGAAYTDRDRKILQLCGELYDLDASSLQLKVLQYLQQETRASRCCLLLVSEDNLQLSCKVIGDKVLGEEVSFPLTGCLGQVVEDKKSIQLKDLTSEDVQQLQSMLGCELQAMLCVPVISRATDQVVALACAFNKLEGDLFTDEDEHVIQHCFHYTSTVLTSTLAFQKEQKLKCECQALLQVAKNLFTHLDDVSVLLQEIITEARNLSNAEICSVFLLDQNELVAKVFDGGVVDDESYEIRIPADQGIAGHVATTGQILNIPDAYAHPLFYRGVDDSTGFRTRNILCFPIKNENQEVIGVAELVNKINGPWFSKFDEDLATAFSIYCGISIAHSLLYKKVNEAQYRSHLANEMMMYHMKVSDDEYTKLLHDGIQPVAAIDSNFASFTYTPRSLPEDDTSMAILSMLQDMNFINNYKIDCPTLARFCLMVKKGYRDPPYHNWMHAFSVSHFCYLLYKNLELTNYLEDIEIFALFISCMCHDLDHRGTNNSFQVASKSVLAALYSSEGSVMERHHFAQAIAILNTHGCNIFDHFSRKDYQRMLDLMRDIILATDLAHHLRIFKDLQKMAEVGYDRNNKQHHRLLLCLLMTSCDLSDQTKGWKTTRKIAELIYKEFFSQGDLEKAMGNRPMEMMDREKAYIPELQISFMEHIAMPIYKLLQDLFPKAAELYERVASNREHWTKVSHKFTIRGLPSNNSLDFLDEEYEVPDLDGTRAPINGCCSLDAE

SMILES: O=C(NCc1ccccc1)c1ccc(OC(F)F)c(OCC2CC2)c1
IC50 [1]: 2100 nM

SMILES: COc1ccc(/C=N/OCC(O)CNN2CC(C)OC(C)C2)cc1OC1CCCC1 (stereo not drawn)
Ratio IC50 [2]: 85

SMILES: COc1ccc(Cc2ccc(NC(N)=O)cc2)cc1-c1cccc(Cl)c1
Ratio IC50 [3]: 54

SMILES: COc1ccccc1OCCNC(=O)c1ccc(OC)c(OCC2CC2)c1
IC50 [1]: 11100 nM

SMILES: COc1ccc([C@H](C)NC(=O)c2cccnc2Oc2ccc(F)cc2)cc1
Ratio IC50 [7]: 142

SMILES: COc1ccccc1OCCNC(=O)c1ccc(OC(F)F)c(OCC2CC2)c1
IC50 [1]: 6900 nM

SMILES: COc1ccccc1OCCNC(=O)c1ccc(OC(F)F)c(OC2CCCC2)c1
IC50 [1]: 12400 nM

SMILES: COc1ccccc1OCCNc1ccc(=O)n(Cc2ccc(OC)c(-c3cccc(Cl)c3)c2)n1
Ratio IC50 [17]: 13

SMILES: COc1ccc(CNC(=O)c2ccc(OC)c(OCC3CC3)c2)cc1OC
IC50 [1]: > 100000 nM

SMILES: O=C(NCc1ccccc1)c1ccc(OC(F)F)c(OC2CCCC2)c1
IC50 [1]: 2200 nM

SMILES: COc1ccc(CNC(=O)c2ccc(OC(F)F)c(OCC3CC3)c2)cc1OC
IC50 [1]: > 100000 nM

Continued, values first:

IC50 [4]: 284 nM
IC50 [5]: 1030 nM
IC50 [1]: 960 nM
Ratio IC50 [6]: 3.6
SMILES: COc1ccc(CNC(=O)c2ccc(OC)c(OC3CCCC3)c2)cc1

IC50 [1]: > 100000 nM
SMILES: COc1ccc(CNC(=O)c2ccc(OC(F)F)c(OC3CCCC3)c2)cc1OC

IC50 [4]: 94 nM
inhibition [8]: 2%
inhibition [9]: 1%
IC50 [5]: 976 nM
inhibition [10]: 16%
inhibition [11]: 2%
inhibition [12]: 2%
IC50 [1]: 1100 nM
inhibition [13]: 6%
inhibition [14]: 10%
inhibition [15]: 3%
inhibition [16]: 11%
SMILES: COc1ccc(CNC(=O)c2ccc(OC(F)F)c(OC3CCCC3)c2)cc1

IC50 [4]: 108 nM
IC50 [5]: 301 nM
IC50 [1]: 410 nM
Ratio IC50 [6]: 2.8
SMILES: COc1ccc(CNC(=O)c2ccc(OC(F)F)c(OCC3CC3)c2)cc1

IC50 [4]: 342 nM
IC50 [5]: 1090 nM
IC50 [1]: 910 nM
Ratio IC50 [6]: 3.2
SMILES: COc1ccc(CNC(=O)c2ccc(OC)c(OCC3CC3)c2)cc1

IC50 [1]: > 100000 nM
SMILES: COc1ccc(CNC(=O)c2ccc(OC)c(OC3CCCC3)c2)cc1OC

IC50 [1]: 18300 nM
SMILES: COc1ccccc1OCCNC(=O)c1ccc(OC)c(OC2CCCC2)c1

Reference: ChEMBL document CHEMBL3627623, “Catecholic amides as potential selective phosphodiesterase 4D inhibitors: Design, synthesis, pharmacological evaluation and structure-activity relationships” (Bioorg Med Chem, 2015)
